Results taken from publication PMC4929832 (Nature, 2016).

Experiments:
EPH-A3 = EPH-A3 (Homo sapiens, UniProt P29320); assay: kinase panel; assay type: biochemical
MKNK1 = MKNK1 (Homo sapiens, UniProt Q9BUB5); assay: kinase panel; assay type: biochemical
MAPK3 = MAPK3 (Homo sapiens, UniProt P27361); assay: kinase panel; assay type: biochemical
CDK4-CYCLIND = CDK4-CYCLIND (Homo sapiens, UniProt P11802); assay: kinase panel; assay type: biochemical
DCAMKL2 = DCAMKL2 (Homo sapiens, UniProt Q8N568); assay: kinase panel; assay type: biochemical
CSK = CSK (Homo sapiens, UniProt P41240); assay: kinase panel; assay type: biochemical
P38-ALPHA = P38-ALPHA (Homo sapiens, UniProt Q16539); assay: kinase panel; assay type: biochemical
P38-ALPHA, sequence (Q16539 whole entry): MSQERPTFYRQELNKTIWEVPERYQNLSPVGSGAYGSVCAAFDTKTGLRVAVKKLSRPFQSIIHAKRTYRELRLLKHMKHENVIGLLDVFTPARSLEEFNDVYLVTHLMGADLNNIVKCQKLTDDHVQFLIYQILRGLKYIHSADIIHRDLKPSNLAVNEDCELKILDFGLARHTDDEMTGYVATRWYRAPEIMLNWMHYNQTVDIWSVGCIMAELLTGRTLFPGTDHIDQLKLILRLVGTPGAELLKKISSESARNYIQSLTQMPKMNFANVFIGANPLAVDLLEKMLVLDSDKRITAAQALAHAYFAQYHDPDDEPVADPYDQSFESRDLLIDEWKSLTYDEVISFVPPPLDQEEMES

PRKX = PRKX (Homo sapiens, UniProt P51817); assay: kinase panel; assay type: biochemical
AMP-A1B1G1 = AMP-A1B1G1 (Homo sapiens, UniProt Q13131); assay: kinase panel; assay type: biochemical
MRCK-ALPHA = MRCK-ALPHA (Homo sapiens, UniProt Q5VT25); assay: kinase panel; assay type: biochemical
CAMK2A = CAMK2A (Homo sapiens, UniProt Q9UQM7); assay: kinase panel; assay type: biochemical
CDK7 = CDK7 (Homo sapiens, UniProt P50613); assay: kinase panel; assay type: biochemical
SGK1 = SGK1 (Homo sapiens, UniProt O00141); assay: kinase panel; assay type: biochemical
SGK1, sequence (O00141 whole entry): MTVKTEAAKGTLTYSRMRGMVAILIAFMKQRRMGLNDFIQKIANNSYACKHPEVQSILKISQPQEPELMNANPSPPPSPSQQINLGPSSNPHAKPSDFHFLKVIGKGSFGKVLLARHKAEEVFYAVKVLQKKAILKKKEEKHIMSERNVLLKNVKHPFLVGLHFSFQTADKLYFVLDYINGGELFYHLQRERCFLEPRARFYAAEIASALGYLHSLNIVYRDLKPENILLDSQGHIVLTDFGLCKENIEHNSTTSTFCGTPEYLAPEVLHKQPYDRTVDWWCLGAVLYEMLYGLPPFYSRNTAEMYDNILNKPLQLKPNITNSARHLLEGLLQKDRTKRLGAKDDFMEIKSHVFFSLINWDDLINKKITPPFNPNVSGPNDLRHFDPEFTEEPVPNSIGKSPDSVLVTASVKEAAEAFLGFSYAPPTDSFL

IRR = IRR (Homo sapiens, UniProt P14616); assay: kinase panel; assay type: biochemical
IRR, sequence (P14616 27-1297): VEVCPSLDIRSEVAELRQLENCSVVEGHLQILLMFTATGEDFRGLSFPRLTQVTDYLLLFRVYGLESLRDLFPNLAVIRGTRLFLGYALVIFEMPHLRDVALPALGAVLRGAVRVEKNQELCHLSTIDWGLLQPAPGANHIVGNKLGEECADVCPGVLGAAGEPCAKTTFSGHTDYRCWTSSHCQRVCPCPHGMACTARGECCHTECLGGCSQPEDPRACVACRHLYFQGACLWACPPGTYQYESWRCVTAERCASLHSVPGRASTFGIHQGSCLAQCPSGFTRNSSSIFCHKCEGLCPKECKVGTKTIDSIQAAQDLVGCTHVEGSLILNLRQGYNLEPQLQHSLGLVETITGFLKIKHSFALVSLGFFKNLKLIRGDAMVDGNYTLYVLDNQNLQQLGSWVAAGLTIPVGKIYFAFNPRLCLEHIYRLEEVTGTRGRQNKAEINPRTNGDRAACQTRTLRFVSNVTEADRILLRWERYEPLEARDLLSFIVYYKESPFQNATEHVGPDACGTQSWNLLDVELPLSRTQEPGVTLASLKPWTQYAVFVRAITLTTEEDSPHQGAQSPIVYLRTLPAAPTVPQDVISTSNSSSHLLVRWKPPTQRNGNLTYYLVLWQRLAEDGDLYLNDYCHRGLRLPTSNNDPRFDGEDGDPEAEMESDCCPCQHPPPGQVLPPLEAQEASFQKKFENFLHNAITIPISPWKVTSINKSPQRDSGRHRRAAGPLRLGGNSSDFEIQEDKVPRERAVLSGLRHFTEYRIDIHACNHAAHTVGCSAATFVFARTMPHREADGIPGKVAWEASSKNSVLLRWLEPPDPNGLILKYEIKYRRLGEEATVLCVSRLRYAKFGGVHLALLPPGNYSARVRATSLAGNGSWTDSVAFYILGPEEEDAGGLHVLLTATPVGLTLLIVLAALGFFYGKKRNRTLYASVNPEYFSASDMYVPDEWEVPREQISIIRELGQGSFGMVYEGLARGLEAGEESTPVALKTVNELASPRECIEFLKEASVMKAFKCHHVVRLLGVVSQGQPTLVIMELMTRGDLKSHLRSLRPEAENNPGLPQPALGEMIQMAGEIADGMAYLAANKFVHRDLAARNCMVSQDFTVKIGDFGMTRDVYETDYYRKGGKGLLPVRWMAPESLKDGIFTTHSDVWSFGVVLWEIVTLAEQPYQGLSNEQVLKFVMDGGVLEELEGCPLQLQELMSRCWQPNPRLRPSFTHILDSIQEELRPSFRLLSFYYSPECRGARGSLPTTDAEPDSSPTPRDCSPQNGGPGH

YES = YES (Homo sapiens, UniProt P07947); assay: kinase panel; assay type: biochemical
PAK1 = PAK1 (Homo sapiens, UniProt Q13153); assay: kinase panel; assay type: biochemical
JNK2 = JNK2 (Homo sapiens, UniProt P45984); assay: kinase panel; assay type: biochemical
SPHK2 = SPHK2 (Homo sapiens, UniProt Q9NRA0); assay: kinase panel; assay type: biochemical
GRK5 = GRK5 (Homo sapiens, UniProt P34947); assay: kinase panel; assay type: biochemical
Dopamine Transporter = Dopamine Transporter (Homo sapiens, UniProt Q01959); assay: Dopamine Transporter assay; assay type: binding
Dopamine Transporter, sequence (Q01959 whole entry): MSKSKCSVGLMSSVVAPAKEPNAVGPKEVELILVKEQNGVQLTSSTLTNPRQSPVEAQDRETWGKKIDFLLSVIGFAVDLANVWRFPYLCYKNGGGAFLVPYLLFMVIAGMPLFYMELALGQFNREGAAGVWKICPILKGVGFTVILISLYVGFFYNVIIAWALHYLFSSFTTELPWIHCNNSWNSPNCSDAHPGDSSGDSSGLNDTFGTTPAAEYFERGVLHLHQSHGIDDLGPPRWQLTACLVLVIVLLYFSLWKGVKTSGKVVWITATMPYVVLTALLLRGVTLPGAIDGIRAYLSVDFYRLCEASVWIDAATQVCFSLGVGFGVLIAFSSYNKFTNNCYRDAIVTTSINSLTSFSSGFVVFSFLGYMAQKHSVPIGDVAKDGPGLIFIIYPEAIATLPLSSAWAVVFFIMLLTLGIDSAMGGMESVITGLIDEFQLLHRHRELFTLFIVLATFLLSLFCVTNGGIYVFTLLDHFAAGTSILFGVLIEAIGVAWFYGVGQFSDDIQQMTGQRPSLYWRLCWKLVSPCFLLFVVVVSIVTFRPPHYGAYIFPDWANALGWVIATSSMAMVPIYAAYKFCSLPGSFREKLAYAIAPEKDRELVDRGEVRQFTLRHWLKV

HaCaT cells = assay: Proliferation assay; assay type: cell-based; details: Homo sapiens, 72 h, read-out: EC50 Proliferation
In short: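 Cells were maintained in 10% FBS/RPMI with penicillin/streptomycin and plated at 500 cells/well in 10% FBS RPMI. Serially diluted test compound was pin-transferred. Viability was read after 3 days by CellTiter-Glo luminescence and normalized to 0.1% DMSO-treated cells and empty wells. EC50 was obtained by non-linear regression curve fitting.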

TNK2 = TNK2 (Homo sapiens, UniProt Q07912); assay: kinase panel; assay type: biochemical
Phosphodiesterase 4D = Phosphodiesterase 4D (Homo sapiens, UniProt Q08499); assay: Phosphodiesterase 4D assay; assay type: biochemical
SRMS = SRMS (Homo sapiens, UniProt Q9H3Y6); assay: kinase panel; assay type: biochemical
MARK1 = MARK1 (Homo sapiens, UniProt Q9P0L2); assay: kinase panel; assay type: biochemical
[1] = system: L858R/T790M/C797S EGFR Ba/F3 cells; assay: Ba/F3 cell proliferation; assay type: cell-based; details: EAI045 in combination with cetuximab, 72 hours
In short: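 Ba/F3 cells, either parental or stably expressing mutant EGFR lines described earlier, were exposed to the test compound for 72 hours. Cell numbers were set empirically. Growth was read by MTS assay. Each point was run in six wells, and each experiment was repeated at least three times. Curves were fitted by non-linear regression to a sigmoidal dose response.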

DYRK1A = DYRK1A (Homo sapiens, UniProt Q13627); assay: kinase panel; assay type: biochemical
GRK6 = GRK6 (Homo sapiens, UniProt P43250); assay: kinase panel; assay type: biochemical
GRK6, sequence (P43250 whole entry): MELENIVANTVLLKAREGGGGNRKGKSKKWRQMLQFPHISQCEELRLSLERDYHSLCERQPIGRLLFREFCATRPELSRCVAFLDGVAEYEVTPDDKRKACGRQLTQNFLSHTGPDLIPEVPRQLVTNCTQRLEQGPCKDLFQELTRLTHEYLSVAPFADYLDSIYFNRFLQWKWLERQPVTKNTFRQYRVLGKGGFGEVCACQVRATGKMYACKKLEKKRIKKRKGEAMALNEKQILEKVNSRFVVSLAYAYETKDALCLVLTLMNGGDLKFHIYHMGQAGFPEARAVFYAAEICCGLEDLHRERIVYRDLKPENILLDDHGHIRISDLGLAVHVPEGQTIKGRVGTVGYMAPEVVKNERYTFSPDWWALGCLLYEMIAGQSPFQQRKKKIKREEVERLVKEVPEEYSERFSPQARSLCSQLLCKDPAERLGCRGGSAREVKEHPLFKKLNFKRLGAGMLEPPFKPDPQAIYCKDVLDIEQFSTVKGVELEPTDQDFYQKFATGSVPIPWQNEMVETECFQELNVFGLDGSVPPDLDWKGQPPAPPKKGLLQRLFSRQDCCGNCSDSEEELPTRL

RIPK2 = RIPK2 (Homo sapiens, UniProt O43353); assay: kinase panel; assay type: biochemical
DYRK4 = DYRK4 (Homo sapiens, UniProt Q9NR20); assay: kinase panel; assay type: biochemical
MEK2 = MEK2 (Homo sapiens, UniProt P36507); assay: kinase panel; assay type: biochemical
MEK2, sequence (P36507 whole entry): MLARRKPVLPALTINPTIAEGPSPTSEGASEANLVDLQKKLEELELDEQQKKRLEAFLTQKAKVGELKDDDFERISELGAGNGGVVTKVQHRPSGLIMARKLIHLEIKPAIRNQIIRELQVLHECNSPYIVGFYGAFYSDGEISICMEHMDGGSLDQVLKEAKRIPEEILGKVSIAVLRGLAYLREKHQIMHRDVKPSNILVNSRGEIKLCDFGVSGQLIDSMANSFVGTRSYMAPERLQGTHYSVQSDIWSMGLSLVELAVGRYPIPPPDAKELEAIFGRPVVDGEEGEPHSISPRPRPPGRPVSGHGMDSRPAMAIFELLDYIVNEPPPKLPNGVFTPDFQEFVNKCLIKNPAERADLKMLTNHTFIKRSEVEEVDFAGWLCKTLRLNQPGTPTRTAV

PRKD2 = PRKD2 (Homo sapiens, UniProt Q9BZL6); assay: kinase panel; assay type: biochemical
MSK2 = MSK2 (Homo sapiens, UniProt O75676); assay: kinase panel; assay type: biochemical
PKN1 = PKN1 (Homo sapiens, UniProt Q16512); assay: kinase panel; assay type: biochemical
PAK2 = PAK2 (Homo sapiens, UniProt Q13177); assay: kinase panel; assay type: biochemical
[2] = system: panel of 250 protein kinases; assay: Profiling against a panel of 250 protein kinases; assay type: biochemical; details: 1 μM EAI045
MARK3 = MARK3 (Homo sapiens, UniProt P27448); assay: kinase panel; assay type: biochemical
MARK3, sequence (P27448 whole entry): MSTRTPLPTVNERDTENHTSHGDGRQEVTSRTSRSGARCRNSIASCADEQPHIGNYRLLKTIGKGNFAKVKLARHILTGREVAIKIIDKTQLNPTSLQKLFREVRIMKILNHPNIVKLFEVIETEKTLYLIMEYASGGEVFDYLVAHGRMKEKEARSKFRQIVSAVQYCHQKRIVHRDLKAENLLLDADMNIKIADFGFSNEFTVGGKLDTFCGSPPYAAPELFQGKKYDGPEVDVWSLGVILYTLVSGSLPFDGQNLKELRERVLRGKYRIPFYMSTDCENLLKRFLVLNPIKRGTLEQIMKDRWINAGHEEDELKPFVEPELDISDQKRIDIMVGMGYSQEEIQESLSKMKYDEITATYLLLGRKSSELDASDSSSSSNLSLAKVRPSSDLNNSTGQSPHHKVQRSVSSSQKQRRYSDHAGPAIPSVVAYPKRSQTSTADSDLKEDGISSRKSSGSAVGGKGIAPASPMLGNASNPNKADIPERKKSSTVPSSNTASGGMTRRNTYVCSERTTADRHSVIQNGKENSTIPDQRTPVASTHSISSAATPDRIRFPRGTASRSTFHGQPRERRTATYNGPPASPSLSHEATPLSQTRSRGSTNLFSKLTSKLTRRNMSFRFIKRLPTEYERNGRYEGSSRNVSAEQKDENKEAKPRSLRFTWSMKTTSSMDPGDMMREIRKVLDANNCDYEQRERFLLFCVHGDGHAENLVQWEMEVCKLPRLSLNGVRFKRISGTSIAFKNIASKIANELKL

IKK-EPSILON = IKK-EPSILON (Homo sapiens, UniProt Q14164); assay: kinase panel; assay type: biochemical
ABL1 = ABL1 (Homo sapiens, UniProt P00519); assay: kinase panel; assay type: biochemical
TXK = TXK (Homo sapiens, UniProt P42681); assay: kinase panel; assay type: biochemical
TXK, sequence (P42681 whole entry): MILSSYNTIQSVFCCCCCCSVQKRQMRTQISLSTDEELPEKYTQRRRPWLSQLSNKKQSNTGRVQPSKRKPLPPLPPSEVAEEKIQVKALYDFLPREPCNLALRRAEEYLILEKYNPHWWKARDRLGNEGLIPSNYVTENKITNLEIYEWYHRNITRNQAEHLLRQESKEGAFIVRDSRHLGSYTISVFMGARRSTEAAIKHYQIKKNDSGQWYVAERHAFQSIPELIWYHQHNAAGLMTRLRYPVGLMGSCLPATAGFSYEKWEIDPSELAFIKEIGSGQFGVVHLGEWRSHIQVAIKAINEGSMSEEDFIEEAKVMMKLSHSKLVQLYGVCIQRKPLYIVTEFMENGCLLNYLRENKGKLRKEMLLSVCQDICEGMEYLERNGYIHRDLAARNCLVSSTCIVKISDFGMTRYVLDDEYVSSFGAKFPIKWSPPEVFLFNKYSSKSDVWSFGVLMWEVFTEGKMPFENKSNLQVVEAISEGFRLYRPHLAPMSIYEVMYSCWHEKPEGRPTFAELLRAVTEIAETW

inhibition at 1 µM (EPH-A3): 1%
inhibition at 1 µM (MKNK1): 0%
inhibition at 1 µM (MAPK3): 0%
inhibition at 1 µM (CDK4-CYCLIND): 0%
inhibition at 1 µM (DCAMKL2): 0%
inhibition at 1 µM (CSK): 0%
inhibition at 1 µM (P38-ALPHA): 0%
inhibition at 1 µM (PRKX): 3%
inhibition at 1 µM (AMP-A1B1G1): 1%
inhibition at 1 µM (MRCK-ALPHA): 0%
inhibition at 1 µM (CAMK2A): 2%
inhibition at 1 µM (CDK7): 0%
inhibition at 1 µM (SGK1): 6%
inhibition at 1 µM (IRR): 0%
inhibition at 1 µM (YES): 0%
inhibition at 1 µM (PAK1): 0%
inhibition at 1 µM (JNK2): 0%
inhibition at 1 µM (SPHK2): 0%
inhibition at 1 µM (GRK5): 0%
IC50 (Dopamine Transporter): > 30 µM
inhibition at 1 µM (TNK2): 2%
IC50 (Phosphodiesterase 4D): > 30 µM
inhibition at 1 µM (SRMS): 0%
inhibition at 1 µM (MARK1): 0%
inhibition at 1 µM (DYRK1A): 0%
inhibition at 1 µM (GRK6): 0%
inhibition at 1 µM (RIPK2): 0%
inhibition at 1 µM (DYRK4): 1%
inhibition at 1 µM (MEK2): 0%
inhibition at 1 µM (PRKD2): 2%
inhibition at 1 µM (MSK2): 2%
inhibition at 1 µM (PKN1): 0%
inhibition at 1 µM (PAK2): 0%
inhibition at 1 µM (MARK3): 0%
inhibition at 1 µM (IKK-EPSILON): 0%
inhibition at 1 µM (ABL1): 1%
inhibition at 1 µM (TXK): 0%
SMILES: O=C(Nc1nccs1)C(c1cc(F)ccc1O)N1Cc2ccccc2C1=O (stereo not shown) [EAI045, 2-(5-fluoro-2-hydroxyphenyl)-2-(1-oxo-2,3-dihydro-1H-isoindol-2-yl)-N-(1,3-thiazol-2-yl)acetamide]
EC50 (HaCaT cells): > 10 µM
inhibition of proliferation [1]: potently inhibited
inhibition of other kinases in the panel [2]: ≤ 20%
